Source: ChEMBL document CHEMBL5724801, “EUbOPEN Chemogenomics Library - Multiplex” (2024)
“And” between values parts separate entries of the source, which are not always exact repeats. Equal entries are not always repeated.

Tested on: Fibroblast
Assay: Multiplex assay against human fibroblast
Format: toxicity, cell-based
Procedure, shortened: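 On a CQ1 microscope at 37°C and 5% CO2, live cells were imaged after compound addition. They had been stained at seeding with Hoechst33342, BioTracker Green Microtubule Cytoskeleton Dye, MitoTracker Red and Annexin V Alexa Fluor 680. CellPathfinder machine-learning gating assigned cells to Hoechst high-intensity objects or normal cells, normal cells to healthy, pyknosed or fragmented nuclei, and pyknosed cells to mitotic or apoptotic. Tubulin, mitochondrial-mass and membrane-permeability phenotypes are per cents of healthy-nucleus cells.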

[1] = 12 h, 1 µM, compound concentration 1 uM
[2] = 12 h, 10 µM, compound concentration 10 uM
[3] = 24 h, 1 µM, compound concentration 1 uM
[4] = 24 h, 10 µM, compound concentration 10 uM
[5] = 48 h, 1 µM, compound concentration 1 uM
[6] = 48 h, 10 µM, compound concentration 10 uM

SMILES: COc1cc(NC(=O)CCN2CCC(OC(=O)Nc3ccccc3-c3ccccc3)CC2)c(Cl)cc1CNC[C@H](O)c1ccc(O)c2[nH]c(=O)ccc12 [BATEFENTEROL]
- Population Apoptotic (%) [1]: 53% and 37%
- Population Fragmented Nuclei (%) [1]: 25%
- Population Healthy Nuclei (%) [1]: 58% and 54%
- Population Hoechst High Intensity Objects (%) [1]: 2% and 3%
- Population Membrane Permeable-Phenotype (%) [1]: 0% and 3%
- Population Mitochondria Different-Phenotype (%) [1]: 13% and 7%
- Population Mitotic Cells (%) [1]: 46% and 62%
- Population Normal (%) [1]: 97% and 96%
- Population Pyknosed Nuclei (%) [1]: 15% and 20%
- Population Tubulin-Different-Phenotype (%) [1]: 42% and 50%
- Total Cell Count [1]: 181 and 124
- Population Apoptotic (%) [2]: 46% and 41%
- Population Fragmented Nuclei (%) [2]: 24% and 44%
- Population Healthy Nuclei (%) [2]: 59% and 41%
- Population Hoechst High Intensity Objects (%) [2]: 2%
- Population Membrane Permeable-Phenotype (%) [2]: 0% and 1%
- Population Mitochondria Different-Phenotype (%) [2]: 22% and 23%
- Population Mitotic Cells (%) [2]: 53% and 58%
- Population Normal (%) [2]: 97%
- Population Pyknosed Nuclei (%) [2]: 16% and 13%
- Population Tubulin-Different-Phenotype (%) [2]: 63% and 84%
- Total Cell Count [2]: 199 and 128
- Population Apoptotic (%) [3]: 55% and 50%
- Population Fragmented Nuclei (%) [3]: 21% and 26%
- Population Healthy Nuclei (%) [3]: 62% and 59%
- Population Hoechst High Intensity Objects (%) [3]: 1% and 2%
- Population Membrane Permeable-Phenotype (%) [3]: 0% and 3%
- Population Mitochondria Different-Phenotype (%) [3]: 7% and 10%
- Population Mitotic Cells (%) [3]: 44% and 50%
- Population Normal (%) [3]: 98% and 97%
- Population Pyknosed Nuclei (%) [3]: 15% and 14%
- Population Tubulin-Different-Phenotype (%) [3]: 39% and 57%
- Total Cell Count [3]: 174 and 131
- Population Apoptotic (%) [4]: 51% and 81%
- Population Fragmented Nuclei (%) [4]: 35% and 46%
- Population Healthy Nuclei (%) [4]: 53% and 45%
- Population Hoechst High Intensity Objects (%) [4]: 0% and 1%
- Population Membrane Permeable-Phenotype (%) [4]: 0% and 1%
- Population Mitochondria Different-Phenotype (%) [4]: 34% and 14%
- Population Mitotic Cells (%) [4]: 48% and 18%
- Population Normal (%) [4]: 99% and 98%
- Population Pyknosed Nuclei (%) [4]: 11% and 8%
- Population Tubulin-Different-Phenotype (%) [4]: 63% and 80%
- Total Cell Count [4]: 247 and 136
- Population Apoptotic (%) [5]: 62% and 66%
- Population Fragmented Nuclei (%) [5]: 23% and 29%
- Population Healthy Nuclei (%) [5]: 54% and 56%
- Population Hoechst High Intensity Objects (%) [5]: 3%
- Population Membrane Permeable-Phenotype (%) [5]: 0% and 4%
- Population Mitochondria Different-Phenotype (%) [5]: 18% and 14%
- Population Mitotic Cells (%) [5]: 37% and 33%
- Population Normal (%) [5]: 96%
- Population Pyknosed Nuclei (%) [5]: 22% and 14%
- Population Tubulin-Different-Phenotype (%) [5]: 53% and 70%
- Total Cell Count [5]: 185 and 130
- Population Apoptotic (%) [6]: 74% and 88%
- Population Fragmented Nuclei (%) [6]: 22% and 45%
- Population Healthy Nuclei (%) [6]: 54% and 48%
- Population Hoechst High Intensity Objects (%) [6]: 1% and 0%
- Population Membrane Permeable-Phenotype (%) [6]: 0% and 1%
- Population Mitochondria Different-Phenotype (%) [6]: 45% and 15%
- Population Mitotic Cells (%) [6]: 25% and 11%
- Population Normal (%) [6]: 98% and 99%
- Population Tubulin-Different-Phenotype (%) [6]: 77% and 76%
- Total Cell Count [6]: 213 and 144

SMILES: CC(C)(c1ccc(O)cc1)c1ccc(O)cc1 [BISPHENOL A]
- Population Apoptotic (%) [1]: 18.37% and 18.42%
- Population Fragmented Nuclei (%) [1]: 10.19% and 4.35%
- Population Healthy Nuclei (%) [1]: 58.6% and 79.13%
- Population Hoechst High Intensity Objects (%) [1]: 0%
- Population Membrane Permeable-Phenotype (%) [1]: 2.17% and 2.75%
- Population Mitochondria Different-Phenotype (%) [1]: 8.7% and 5.49%
- Population Mitotic Cells (%) [1]: 81.63% and 81.58%
- Population Normal (%) [1]: 100%
- Population Pyknosed Nuclei (%) [1]: 31.21% and 16.52%
- Population Tubulin-Different-Phenotype (%) [1]: 15.22% and 10.44%
- Total Cell Count [1]: 157 and 230
- Population Apoptotic (%) [2]: 4.76% and 2.94%
- Population Fragmented Nuclei (%) [2]: 8.94% and 3.67%
- Population Healthy Nuclei (%) [2]: 67.6% and 82.45%
- Population Hoechst High Intensity Objects (%) [2]: 0%
- Population Membrane Permeable-Phenotype (%) [2]: 3.31% and 0.99%
- Population Mitochondria Different-Phenotype (%) [2]: 7.44% and 5.45%
- Population Mitotic Cells (%) [2]: 95.24% and 97.06%
- Population Normal (%) [2]: 100%
- Population Pyknosed Nuclei (%) [2]: 23.46% and 13.88%
- Population Tubulin-Different-Phenotype (%) [2]: 14.88% and 19.31%
- Total Cell Count [2]: 179 and 245
- Population Fragmented Nuclei (%) [3]: 7.23% and 3.8%
- Population Healthy Nuclei (%) [3]: 68.07% and 86.92%
- Population Hoechst High Intensity Objects (%) [3]: 0%
- Population Membrane Permeable-Phenotype (%) [3]: 4.42% and 3.88%
- Population Mitochondria Different-Phenotype (%) [3]: 5.31% and 2.91%
- Population Mitotic Cells (%) [3]: 90.24% and 59.09%
- Population Normal (%) [3]: 100%
- Population Pyknosed Nuclei (%) [3]: 24.7% and 9.28%
- Population Tubulin-Different-Phenotype (%) [3]: 14.16% and 12.14%
- Total Cell Count [3]: 166 and 237
- Population Apoptotic (%) [4]: 6.45% and 4.76%
- Population Fragmented Nuclei (%) [4]: 7.18% and 3.7%
- Population Healthy Nuclei (%) [4]: 76.92% and 87.65%
- Population Hoechst High Intensity Objects (%) [4]: 0%
- Population Membrane Permeable-Phenotype (%) [4]: 2.67% and 1.88%
- Population Mitochondria Different-Phenotype (%) [4]: 6% and 4.23%
- Population Mitotic Cells (%) [4]: 93.55% and 95.24%
- Population Normal (%) [4]: 100%
- Population Pyknosed Nuclei (%) [4]: 15.9% and 8.64%
- Population Tubulin-Different-Phenotype (%) [4]: 16% and 16.43%
- Total Cell Count [4]: 195 and 243
- Population Apoptotic (%) [5]: 50% and 33.33%
- Population Fragmented Nuclei (%) [5]: 8.98% and 4.96%
- Population Healthy Nuclei (%) [5]: 86.23% and 86.36%
- Population Hoechst High Intensity Objects (%) [5]: 0%
- Population Membrane Permeable-Phenotype (%) [5]: 0.69% and 2.39%
- Population Mitochondria Different-Phenotype (%) [5]: 11.11% and 3.83%
- Population Mitotic Cells (%) [5]: 50% and 66.67%
- Population Normal (%) [5]: 100%
- Population Pyknosed Nuclei (%) [5]: 4.79% and 8.68%
- Population Tubulin-Different-Phenotype (%) [5]: 3.47% and 12.92%
- Total Cell Count [5]: 167 and 242
- Population Apoptotic (%) [6]: 25% and 14.29%
- Population Fragmented Nuclei (%) [6]: 8.49% and 3.36%
- Population Healthy Nuclei (%) [6]: 85.85% and 90.76%
- Population Hoechst High Intensity Objects (%) [6]: 0%
- Population Membrane Permeable-Phenotype (%) [6]: 0% and 4.63%
- Population Mitotic Cells (%) [6]: 75% and 85.71%
- Population Normal (%) [6]: 100%
- Population Pyknosed Nuclei (%) [6]: 5.66% and 5.88%
- Population Tubulin-Different-Phenotype (%) [6]: 7.14% and 18.52%
- Total Cell Count [6]: 212 and 238
